Assay results reported in ChEMBL document CHEMBL4689842, “EUbOPEN Chemogenomics Library wave 1” (2021).
“And” between values parts separate entries of the source, which are not always exact repeats. Identical values can stand only once.

System: U2OS
Experiment: Multiplex assay against U2OS
Format: toxicity, cell-based
Details: human, 1 µM, compound concentration 1 uM
Procedure, shortened: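 On a CQ1 microscope at 37°C and 5% CO2, live cells were imaged after compound addition. They had been stained at seeding with Hoechst33342, BioTracker Green Microtubule Cytoskeleton Dye, MitoTracker Red and Annexin V Alexa Fluor 680. CellPathfinder machine-learning gating assigned cells to Hoechst high-intensity objects or normal cells, normal cells to healthy, pyknosed or fragmented nuclei, and pyknosed cells to mitotic or apoptotic. Tubulin, mitochondrial-mass and membrane-permeability phenotypes are per cents of healthy-nucleus cells.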

## CN([C@@H](Cc1ccc(OS(=O)(=O)c2cccc3cnccc23)cc1)C(=O)N1CCN(c2ccccc2)CC1)S(=O)(=O)c1cccc2cnccc12
12 h, replicate 1
  Population Apoptotic (%): 52% and 61%
  Population Fragmented Nuclei (%): 3% and 2%
  Population Healthy Nuclei (%): 83% and 89%
  Population Hoechst High Intensity Objects (%): 1%
  Population Membrane Permeable-Phenotype (%): 38% and 75%
  Population Mitochondria Different-Phenotype (%): 32% and 23%
  Population Mitotic Cells (%): 47% and 38%
  Population Normal (%): 98%
  Population Pyknosed Nuclei (%): 12% and 7%
  Population Tubulin-Different-Phenotype (%): 99%
  Total Cell Count: 150 and 181
12 h, replicate 2
  Population Apoptotic (%): 25% and 40%
  Population Fragmented Nuclei (%): 16% and 6%
  Population Healthy Nuclei (%): 74% and 79%
  Population Hoechst High Intensity Objects (%): 13% and 15%
  Population Membrane Permeable-Phenotype (%): 33% and 69%
  Population Mitochondria Different-Phenotype (%): 46% and 45%
  Population Mitotic Cells (%): 75% and 60%
  Population Normal (%): 86% and 84%
  Population Pyknosed Nuclei (%): 9% and 13%
  Population Tubulin-Different-Phenotype (%): 100%
  Total Cell Count: 104 and 101
24 h, replicate 1
  Population Apoptotic (%): 69% and 58%
  Population Fragmented Nuclei (%): 4% and 5%
  Population Healthy Nuclei (%): 75% and 73%
  Population Hoechst High Intensity Objects (%): 2% and 1%
  Population Membrane Permeable-Phenotype (%): 25% and 68%
  Population Mitochondria Different-Phenotype (%): 55%
  Population Mitotic Cells (%): 30% and 41%
  Population Normal (%): 97% and 98%
  Population Pyknosed Nuclei (%): 20% and 21%
  Population Tubulin-Different-Phenotype (%): 98% and 99%
  Total Cell Count: 154 and 198
24 h, replicate 2
  Population Apoptotic (%): 57% and 53%
  Population Fragmented Nuclei (%): 15% and 12%
  Population Healthy Nuclei (%): 68%
  Population Hoechst High Intensity Objects (%): 12% and 9%
  Population Membrane Permeable-Phenotype (%): 32% and 54%
  Population Mitochondria Different-Phenotype (%): 62% and 70%
  Population Mitotic Cells (%): 42% and 46%
  Population Normal (%): 87% and 90%
  Population Pyknosed Nuclei (%): 15%
  Population Tubulin-Different-Phenotype (%): 100%
  Total Cell Count: 99 and 102
